In ChEMBL document CHEMBL4325901, “Novel multitarget-directed ligands targeting acetylcholinesterase and σ1 receptors as lead compounds for treatment of Alzheimer's disease: Synthesis, evaluation, and structural characterization of their complexes with acetylcholinesterase” (Eur J Med Chem, 2019):
Calls of active or inactive are those of the source. The calls are words filed in the database; no cut-off is given here.

Experiments:
[1] = molecular target: T1, 5-hydroxytryptamine receptor 4 (Homo sapiens, UniProt Q13639); test: Displacement of [3H]-GR113808 from recombinant human 5-HT4BR expressed in membranes at 1 uM after 60 mins relative to control
How it was run: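 Crude membranes from a stable recombinant cell line expressing 5-HT4B were incubated in duplicate at 25 °C for 60 min with compound at 10^-6 or 10^-8 M and 0.2 nM [3H]-GR113808 in 25 mM Tris, pH 7.4. They were filtered through polyethylenimine-presoaked GF/C filters and washed three times with ice-cold Tris. Nonspecific binding was defined with serotonin.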

[2] = molecular target: T2, Acetylcholinesterase (Homo sapiens, UniProt P22303); test: Inhibition of human erythrocytes AChE using acetylthiocholine iodide as substrate preincubated for 5 mins followed by substrate addition measured at 1 min time interval for 10 mins by Ellman's method
[3] = molecular target: T1, 5-hydroxytryptamine receptor 4; test: Displacement of [3H]-GR113808 from recombinant human 5-HT4BR expressed in membranes after 60 mins
[4] = molecular target: Sigma non-opioid intracellular receptor 1 (Homo sapiens, UniProt Q99720); test: Displacement of [3H]-(+)-pentazocine from sigma-1 receptor in human Jurkat cell membranes after 2 hrs by liquid scintillation counting method
[5] = tested on: Mus musculus; test: Cognition enhancing effect in Swiss mouse assessed as protection against dizocilpine-induced spatial memory impairment by measuring spontaneous alternation performance at 0.1 to 1 mg/kg, ip pretreated for 10 mins followed by dizocilpine treatment and measured after 20 mins by Y-maze test; format: functional, organism-based
How it was run: (§1)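 Male Swiss mice, 6 weeks, 32 g, groups of 12e16. Compounds dissolved in 10% DMSO in saline, diluted in saline; vehicle 2% DMSO in saline. Given IP 10 min before dizocilpine 0.15 mg/kg IP, 20 min before Y-maze session (alternation % and arm entries) or passive-avoidance training (footshock 3 s on entering dark compartment; step-through latency).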

[6] = tested on: Mus musculus; test: Cognition enhancing effect in Swiss mouse assessed as protection against dizocilpine-induced long term non-spatial memory impairment by measuring increase in step-through latency at 0.1 mg/kg, ip pretreated for 10 mins followed by dizocilpine treatment and measured after 20 mins by passive avoidance test relative to control; format: functional; how it was run: as §1
[7] = molecular target: T1, 5-hydroxytryptamine receptor 4; test: Antagonist activity at 5-HT4R (unknown origin) expressed in CHO cells assessed as reduction in intracellular cAMP accumulation after 15 mins by radio-immunoassay; format: functional, cell-based
[8] = molecular target: T2, Acetylcholinesterase; test: Non-competitive inhibition of human erythrocytes AChE up to 1 uM using varying levels of acetylthiocholine iodide substrate preincubated for 5 mins followed by substrate addition measured at 1 min time interval for 10 mins by Lineweaver-Burk plot analysis
[9] = molecular target: T1, 5-hydroxytryptamine receptor 4; test: Agonist activity at 5-HT4R (unknown origin) expressed in CHO cells assessed as intracellular cAMP accumulation after 15 mins by radio-immunoassay; format: functional, cell-based
How it was run: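 Stably transfected CHO cells grown to confluence, serum-starved 4 h, then preincubated 15 min in serum-free medium with 5 mM theophylline, 10 mM pargyline and […] to block endogenous 5-HT1B receptors. 5-HT or test compound added for a further 15 min. Stopped with ice-cold ethanol, 30 min at room temperature, ethanol fraction dried, cAMP quantified by competitive radioimmunoassay.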

Sequence of Sigma non-opioid intracellular receptor 1 (Q99720 whole entry): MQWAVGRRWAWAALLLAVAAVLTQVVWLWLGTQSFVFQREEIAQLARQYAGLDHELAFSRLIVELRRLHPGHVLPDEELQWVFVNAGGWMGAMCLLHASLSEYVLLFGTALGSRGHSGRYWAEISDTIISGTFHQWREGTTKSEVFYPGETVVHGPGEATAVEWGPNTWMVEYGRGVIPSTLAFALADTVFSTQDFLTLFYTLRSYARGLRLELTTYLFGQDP
T1 sequence (Q13639 whole entry): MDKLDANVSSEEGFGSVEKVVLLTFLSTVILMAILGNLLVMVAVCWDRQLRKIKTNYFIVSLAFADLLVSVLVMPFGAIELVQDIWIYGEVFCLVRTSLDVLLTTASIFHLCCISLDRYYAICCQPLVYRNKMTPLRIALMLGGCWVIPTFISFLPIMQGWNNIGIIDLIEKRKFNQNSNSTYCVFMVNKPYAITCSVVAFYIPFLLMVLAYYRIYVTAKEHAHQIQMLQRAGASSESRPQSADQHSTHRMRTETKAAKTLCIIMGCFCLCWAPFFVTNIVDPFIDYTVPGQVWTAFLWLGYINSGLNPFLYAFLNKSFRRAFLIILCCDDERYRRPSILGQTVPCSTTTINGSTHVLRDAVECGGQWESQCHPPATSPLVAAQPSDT
T2 sequence (P22303 whole entry): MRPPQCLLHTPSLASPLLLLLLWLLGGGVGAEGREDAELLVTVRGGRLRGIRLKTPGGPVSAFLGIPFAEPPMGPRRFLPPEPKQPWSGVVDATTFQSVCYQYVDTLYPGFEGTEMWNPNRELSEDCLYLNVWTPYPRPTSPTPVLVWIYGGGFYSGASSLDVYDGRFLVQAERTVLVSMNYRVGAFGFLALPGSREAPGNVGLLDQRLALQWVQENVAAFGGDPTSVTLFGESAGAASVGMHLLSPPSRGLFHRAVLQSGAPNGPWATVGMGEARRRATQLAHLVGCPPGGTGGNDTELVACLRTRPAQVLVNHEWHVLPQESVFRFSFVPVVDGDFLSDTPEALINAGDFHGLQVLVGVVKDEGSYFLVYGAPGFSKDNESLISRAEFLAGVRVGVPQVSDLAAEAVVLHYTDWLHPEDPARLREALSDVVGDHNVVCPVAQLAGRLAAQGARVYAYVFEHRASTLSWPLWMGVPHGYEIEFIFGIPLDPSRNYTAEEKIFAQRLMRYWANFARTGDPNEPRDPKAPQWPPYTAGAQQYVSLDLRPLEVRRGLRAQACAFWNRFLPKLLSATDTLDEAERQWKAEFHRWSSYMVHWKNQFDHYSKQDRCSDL

SMILES	inhibition [1] [%]	IC50 [2] [µM]	Ki [3] [µM]	Ki [4] [µM]	also measured
COc1c(C(=O)CCC2CCN(CC3CCCCC3)CC2)cc(Cl)c2c1ccn2S(=O)(=O)c1ccccc1	62	0.559			
COc1c(C(=O)CCC2CCN(CC3CCCCC3)CC2)cc(Cl)c2c1ccn2Cc1ccccc1		0.261			
COc1cc2c(cc1OC)C(=O)C(CC1CCN(Cc3ccccc3)CC1)C2 (centres undefined)	10				
O=C(CCC1CCN(CC2CCCCC2)CC1)c1ccc2[nH]ccc2c1	100	0.051	0.0375		
COc1c(C(=O)CCC2CCN(Cc3ccccc3)CC2)cc(Cl)c2[nH]ccc12	96	0.0204	0.15	0.0057	
COc1c(C(=O)CCC2CCN(CC3CCCCC3)CC2)cc(Cl)c2c1ccn2C		0.0844			
O=C(CCC1CCN(CC2CCCCC2)CC1)c1cc(Cl)c2[nH]ccc2c1	100	0.0288	0.0375	0.0051	Activity [5]: inactive; Activity [6]: 40%
COc1c(C(=O)CCC2CCN(CC3CCCCC3)CC2)cc(Cl)c2[nH]ccc12	100	0.0914	0.0409	0.0051	inhibition [7]: Active; inhibition [8]: Active
COc1c(C(=O)CCC2CCN(Cc3ccccc3)CC2)cc(Cl)c2[nH]c([Si](C)(C)C)cc12	62	0.275			
COc1c(C(=O)CCC2CCN(CC3CCCCC3)CC2)ccc2[nH]ccc12	100	0.04	0.051		
O=C(CCC1CCN(CC2CCCC2)CC1)c1ccc2[nH]ccc2c1	100	0.094	0.025		
O=C(CCC1CCN(Cc2ccccc2)CC1)c1ccc2[nH]ccc2c1	90	0.0133	0.169	0.0033	
CCCCN1CCC(CCC(=O)c2cc(Cl)c(N)cc2OC)CC1	100				
CCCCN1CCC(CCC(=O)c2ccc3[nH]ccc3c2)CC1	97	0.716	0.0496		
COc1cc(N)c(Cl)cc1C(=O)CCC1CCN(CC2CCCCC2)CC1				0.051	Activity [9]: Active
O=C(CCC1CCN(CC2CCCCC2)CC1)c1ccc2c(ccn2Cc2ccccc2)c1	42	0.133			
